The nature of series [1]: Induction of NO release in phosphate buffered saline of pH 7.4 at 10^-4 M after 1 hr by Griess assay in presence of L-cysteine. In kind it is physicochemical. Conditions: buffer, pH 7.4, 1 h, 100 µM. In outline:
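Compound at 10^-4 M final in 1:1 v/v 50 mM PBS (pH 7.4)/MeOH containing 5 × 10^-4 M L-cysteine, 1 h at 37 °C; mixture treated with Griess reagent, 10 min at room temperature, absorbance 540 nm. Nitrite quantified against sodium nitrite standards (10–80 nmol/mL); expressed as % of theoretical 1 mol NO/mol compound, n = 3.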
On the technique in general: The Griess reaction detects nitrite, a stable product of nitric oxide.

Series [2] can be described thus: Inhibition of advanced glycation end product formation in phosphate buffered saline at pH 7.4 after 14 days by fluorospectrophotometry. In kind it is physicochemical.
For series [3], the target named is Aldo-keto reductase family 1 member B1 (Homo sapiens, UniProt P15121). Description: Inhibition of aldose reductase by spectrophotometric analysis.

For orientation: IC50 means the midpoint of a concentration-inhibition curve. Low values mean higher potency, high ones lower potency. As for `CC(=O)Oc1cc(OCC(=O)OCc2cccc(OCc3c(-c4ccccc4)no[n+]3[O-])c2)cc2oc(-c3ccccc3)cc(=O)c12`, the Activity in series [1] was 1.89%. Also, the IC50 in series [2] came to 26400 nM; in series [3], 1620 nM.

On to `CC(=O)Oc1cc(OCC(=O)OCc2c(-c3ccccc3)no[n+]2[O-])cc2oc(-c3ccccc3)cc(=O)c12`, for which the IC50 in series [3] came to 900 nM.

`O=C(COc1cc(O)c2c(=O)cc(-c3ccccc3)oc2c1)OCc1cccc(OCc2c(-c3ccccc3)no[n+]2[O-])c1` had an IC50 in series [3] of 220 nM. As to `N=C(N)NN` [PIMAGEDINE], the midpoint of inhibition in series [2], the IC50, lay at 826000 nM. For `O=c1cc(-c2ccccc2)oc2cc(O)cc(O)c12` [CHRYSIN], the figures for the IC50 in series [2] and in series [3] were 63500 nM and 7780 nM, respectively. Consider `O=C(COc1cc(O)c2c(=O)cc(-c3ccccc3)oc2c1)OCc1c(-c2ccccc2)no[n+]1[O-]`, for which the IC50 in series [3] came to 750 nM. In series [3], `[O-][n+]1onc(-c2ccccc2)c1CO` gave an IC50 of at least 10000 nM.

Molecule `CC(=O)Oc1cc(OCC(=O)OCc2ccc(OCc3c(-c4ccccc4)no[n+]3[O-])cc2)cc2oc(-c3ccccc3)cc(=O)c12` returned an IC50 in series [3] of 1930 nM.

On to `O=C(COc1cc(O)c2c(=O)cc(-c3ccccc3)oc2c1)OCc1ccc(OCc2c(-c3ccccc3)no[n+]2[O-])cc1`, for which the half-maximal inhibitory concentration (IC50) in series [3] turned out to be 400 nM.

The values above are taken from ChEMBL document CHEMBL1667841, “Furoxan nitric oxide donor coupled chrysin derivatives: synthesis and vasculoprotection” (Bioorg Med Chem Lett, 2011).
